# ABCB1 block: blocks JC-1 efflux by human ABCB1 transporter | CCRF-Adr cells, flow cytometry | inhibition, % at 6.6 µM | 190,000 tested, 0.067% active | AID 1326; in the data active = inhibition above about 40%;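 also: 0% = vehicle and 100% = reference inhibitor; higher value means more JC-1 retained so stronger ABCB1 efflux block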
# ABCG2 inh: human ABCG2 inhibition, ABCB1 as counter-screen | Q9UNQ0 | IgMXP3 cells, JC-1 efflux, flow cytometry | inhibition, % at 6.6 µM | 190,000 tested, 0.1% active | AID 1325;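 active = inhibition above 80%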;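 also: 0% = DMSO and 100% = nicardipine control wells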
#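 Assay system – ABCG2 IgMXP3 and barcoded ABCB1 CCRF-Adr cell mix · Input – 3 million cells/mL in well · Reagent – JC-1 fluorescent substrate · Compound – single test compound dose, 6.6 µM final · Timing – 10 min exposure at 25 °C with rotation, no wash · Detection – flow cytometry of retained JC-1 fluorescence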
# Arbovirus anti: antivirals against arbovirus infection | inhibition, % at 10 µM | arbovirus infection cell-based antiviral screen | 200,000 tested, 0.37% active; in the data active = inhibition above about 30%
# RAM inhibit: inhibitors of the yeast RAM network; inhibition, % at 50 µM; 190,000 tested, 1.8% active; S. cerevisiae dse1pr::URA3 reporter, 5-FOA growth OD615, 2 d; analog-sensitive cbk1-as2 kinase mutant strain;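 active = inhibition above a set limit, 3 SD over mean compound inhibition, cut at about 8.4% in these data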;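 also: 0% = DMSO-only wells with no growth and 100% = 10 µM 1-NA-PP1 full growth; inhibition rescues growth on 5-FOA so higher OD means more RAM inhibition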
# RAM 5-FOA: RAM network inhibition, efflux-deficient strain; shares compounds with RAM inhibit; S. cerevisiae efflux-deficient reporter strain, 5-FOA growth OD615, 2 days; max inhibition, %; 1,200 tested, under 10 active; AID 1305; call rule not given here;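 also: plate controls were vehicle for no effect and reference inhibitor for full effect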
# * = called active by the depositor; · = no result shown. Rows were chosen to be rich in hits. Some 2.3% of all compounds tested hit in one or more screens of this group.
SMILES,ABCB1 block,ABCG2 inh,Arbovirus anti,RAM inhibit,RAM 5-FOA
CC(/C=C1\SC(=S)N(C(C(=O)O)C(C)C)C1=O)=C\c1ccccc1 (stereo not drawn),-1,0,28,18*,4
O=C1c2cccc(OCC(=O)N3CCCc4ccccc43)c2CCN1Cc1cccnc1,6,25,2,0,·
S=C(c1ccc(-c2cc(Cl)ccc2Cl)o1)N1CCCCC1,0,18,-4,12*,1
Oc1ccccc1-c1cc(C(F)(F)C(F)F)nc(-c2ccccc2)n1,1,3,-3,5,·
CCn1c(=O)cc(OCC(=O)NCCc2cccc(C)c2)c2ccccc21,1,5,-9,4,·
Cn1c(=O)n(C)c2cc([N+](=O)[O-])c(N3CCN(C(=O)C(C)(C)C)CC3)cc21,1,7,-1,-1,·
CC1=C(C(=O)OCc2ccccc2)C(c2ccc(C(C)(C)C)cc2)NC(=O)N1CCCCCC(=O)O (stereo not drawn),2,-5,4,18*,6
COc1ccc(-c2nc3ccccc3c(=O)n2CCOc2ccc(C)cc2C)cc1,1,19,16,15*,6
CCC(Sc1ncccc1C(=O)O)C(=O)N1CCOCC1 (stereo not drawn),0,0,5,2,·
CCN(CC)S(=O)(=O)c1ccc(N2CCOCC2)c(NC(=O)Cc2ccccc2)c1,5,11,1,0,·
CCCOC(=O)c1ccc(NC(=O)c2c(Cl)ccc(Cl)c2OC)cc1,0,9,-18,12*,2
COCCNC(=O)C(c1ccc(F)cc1)N(C(=O)CCC(=O)Nc1nccs1)c1ccc(C)cc1 (stereo not drawn),0,3,-1,12*,2
CCN(CC)C(=O)CSc1nc2cc3c(cc2c(=O)n1CCCCCC(=O)NCc1ccc(OC)cc1)OCO3,5,5,-9,14*,4
Cc1ccc(NC(=O)CCC(=O)OCC(=O)c2ccc(-c3ccccc3)cc2)cc1,0,1,4,2,·
COCCNC(=O)c1onc(CSc2ccc(F)c(F)c2)c1C(=O)O,0,5,3,1,·
COc1cc(/C=C/C(=O)OCC(=O)Nc2ccccc2Sc2ccc(Cl)cc2)ccc1O,0,1,-2,15*,4
CN(c1ccc(C(=O)NCCSCc2ccc(Cl)cc2)cc1)S(=O)(=O)c1ccccc1,1,10,17,20*,3
COC(=O)c1ccc(NC(C)C(=O)OC)c([N+](=O)[O-])c1 (stereo not drawn),1,33,-1,0,·
CCOC(=O)c1cc(C#N)c(Oc2ccccc2)nc1-c1ccccc1,-5,-6,-11,12*,6
O=C(Nc1ccccc1N1CCCC1)c1cc2ccccc2o1,0,3,2,1,·
COC(=O)c1cc2c(ccn2-c2ccc(F)cc2)n1Cc1ccc(OC)cc1,·,2,5,15*,4
C=C(C)CNC(=S)Nc1nc2c(cc1C(=O)OCC)CCCC2,1,12,7,12*,3
Clc1cccc(Cl)c1CSc1nnc(-c2sccc2-n2cccc2)o1,1,6,-5,17*,3
CC(=O)Nc1nc2ccccc2n1CCN1CCOCC1,-1,2,-1,1,·
CCN(CC)S(=O)(=O)c1cccc(C(=O)OCC(=O)c2ccc3c(c2)OCCO3)c1,0,6,9,14*,5
SMILES,ABCB1 block,ABCG2 inh,Arbovirus anti,RAM inhibit,RAM 5-FOA
COc1ccc(-c2nc3ccccc3c(=O)n2CCOc2ccccc2C)cc1,0,-2,15,21*,7
Fc1ccc(CN2CCCCCCC2)c(F)c1,0,3,-3,2,·
CC(=O)NCCn1c(SCc2cccc([N+](=O)[O-])c2)nc2ccccc2c1=O,2,14,1,12*,3
Cn1c(-c2sc3cc(C(F)(F)F)cnc3c2-c2ccccn2)n[nH]c1=S,1,0,1,1,·
O=C(OCC#CCSc1nnc(-c2cccc3ccccc23)o1)c1ccco1,0,1,0,17*,2
O=C(NCCc1ccccc1)c1c(O)c2cccc3c2n(c1=O)CC3,0,0,8,22*,2
Cc1ccc(NC(=O)CSc2nnc(-c3cccs3)n2Cc2ccco2)cc1,2,2,-14,12*,1
Cc1cc(/C=C(/C#N)c2cccc(Cl)c2)c(C)n1C,0,3,-9,17*,4
CCC(=O)Oc1c(S(=O)(=O)c2ccc(C)cc2)c(C)nn1C(C)(C)C,2,22,4,1,·
O=C(O/N=C\c1ccc(N2CCCCC2)c([N+](=O)[O-])c1)c1c(F)cccc1F,0,7,11,6,·
COC(=O)c1ccc(COC(=O)CCc2nc(-c3ccccc3)c(-c3ccccc3)o2)cc1,0,0,-3,11*,·
COC(=O)[C@@H]1C[C@H]1[C@@H](NC(=O)c1ccccc1)c1ccccc1,1,-3,2,0,·
O=C(O)CSc1nc(-c2ccc(Cl)cc2)nc2c1oc1ccccc12,0,15,35*,15*,3
Cc1ccc(C2CC(=O)c3cnc(N4CCN(c5ccccc5)CC4)nc3C2)cc1 (stereo not drawn),0,0,-10,2,·
CCN(CC)S(=O)(=O)c1ccc(Cl)c(C(=O)NC2CCCC2)c1,0,16,7,1,·
C=CCN1C(=O)C(Cc2ccc(C)cc2)S/C1=N/N=C/c1ccco1 (stereo not drawn),1,2,4,14*,2
CCc1ccc(C2NC(C(=O)O)CS2)cc1 (stereo not drawn),0,2,2,2,·
COn1c(SCc2ccccc2)nc2ccccc2c1=O,0,2,12,12*,5
CCOC(=O)c1c(C)[nH]c(C(=O)COC(=O)CCSc2ccccc2)c1C,-1,7,-8,9.5*,·
CC(=O)c1ccc(NC(=S)NC2CCCC(C)C2C)cc1 (stereo not drawn),0,-1,12,20*,2
COc1ccc(NC(=O)Cn2c(=O)n(CC3CCCO3)c(=O)c3ccccc32)c(OC)c1 (stereo not drawn),1,1,-3,5,·
CC1=CC(C)(C)Nc2ccc(OC(=O)CN3C(=O)c4cccc5cccc(c45)C3=O)cc21,0,-1,-19,1,·
CCOc1cccc(CN2CCN(Cc3ccc(C)o3)C(CCO)C2)c1O (stereo not drawn),0,2,0,0,·
